In the library only some 3.7% were active in any assay of this set; here they are far more common.
Kir21 inh: inhibitors of mouse Kir2.1 inward-rectifier potassium channel; P35561; HEK293-Kir2.1, FluxOR thallium flux fluorescence; stronger effect = lower value; B-score at 10 µM; 310,000 compounds, 0.85% hits; AID 1672;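 active = fluorescence ratio B-score at or below minus 3 SD of library scores, with starting-brightness B-score within 2 SD, cut at about -4.2 in these data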;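 also: channel flux triggered by added potassium and thallium sulfate stimulus; B-score of peak minus minimum fluorescence over baseline after thallium stimulus; more negative B-score means stronger Kir2.1 block with less thallium influx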
Target sequence (P35561 whole entry, looked up): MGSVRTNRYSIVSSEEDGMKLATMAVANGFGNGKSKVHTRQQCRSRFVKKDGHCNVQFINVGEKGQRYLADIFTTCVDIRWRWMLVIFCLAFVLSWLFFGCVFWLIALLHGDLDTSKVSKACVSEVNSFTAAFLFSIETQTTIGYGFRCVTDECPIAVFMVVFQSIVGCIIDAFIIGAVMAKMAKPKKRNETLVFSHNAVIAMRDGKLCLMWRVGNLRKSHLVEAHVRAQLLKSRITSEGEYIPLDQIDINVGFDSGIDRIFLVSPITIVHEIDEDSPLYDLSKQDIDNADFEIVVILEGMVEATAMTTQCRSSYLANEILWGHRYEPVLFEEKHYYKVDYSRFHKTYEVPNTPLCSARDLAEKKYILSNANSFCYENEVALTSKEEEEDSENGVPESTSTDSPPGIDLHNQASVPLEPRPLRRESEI
KCNQ1 inh: human KCNQ1 channel inhibition | CHO-K1 KCNQ1, FluxOR thallium flux fluorescence; stronger effect = higher value | AID 2642 | 310,000 compounds, 1.3% hits | B-score at 10 µM | P51787;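 active = compounds whose thallium flux B-score, printed positive for inhibition, exceeds three library SD while starting fluorescence stays within three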;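 also: channel opened by potassium depolarization with thallium stimulus after 20 min compound exposure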
KCNK9 block: human KCNK9 channel inhibition | Q9NPC2 | HEK293 KCNK9, FluxOR thallium flux fluorescence; stronger effect = lower value | B-score at 10 µM | 310,000 compounds, 1.2% hits | AID 488922;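 active = ratio B-score over 3 SD below the library mean, with starting fluorescence within 5 SD of its mean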;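 also: negative B-score means less thallium flux so channel inhibition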
KCNK3 inh: human KCNK3 channel inhibition, primary screen; 340,000 compounds, 0.84% hits; CHO-KCNK3 thallium flux, FluxOR fluorescence; stronger effect = lower value; B-score at 10 µM; O14649; AID 602410;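 active = B-score under library mean minus 4 SD, starting fluorescence ratio at most library mean plus 5 SD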;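 also: more negative B-score means stronger inhibition of thallium flux through KCNK3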
hERG rescue: compounds protecting human hERG from proarrhythmic drug block. Q12809. CHO-hERG, FluxOR thallium flux, dofetilide IC70 present. activation (rescue from dofetilide block), less the hit threshold, % at 10 µM. 310,000 compounds, 0.51% hits;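 active = activation above the mean of controls blocked by dofetilide plus 5 SD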;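 also: thallium influx through hERG after potassium depolarization seen as dye fluorescence rise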
KCNQ1 act: potentiators or activators of human KCNQ1 potassium channel; P51787; CHO-K1 KCNQ1, thallium flux FluxOR fluorescence; stronger effect = higher value; B-score at 10 µM; 310,000 compounds, 0.35% hits;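 active = fluorescence ratio B-score, a plate-corrected score, at least three library SD, with initial intensity B-score within 5 SD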
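Schedule – 37 °C overnight plating, 90-min dark dye load, 20-min compound pretreatment · System – stable KCNQ1 CHO-K1 line · Probe or stimulus – thallium- and potassium-containing depolarizing buffer · Measured by – kinetic FluxOR fluorescence, 10 s baseline plus 110 s post-stimulus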
Numbers without * were called inactive; i = inactive; x = no result given.

SMILES	Kir21 inh	KCNQ1 inh	KCNK9 block	KCNK3 inh	hERG rescue	KCNQ1 act
COC(=O)c1cc(S(=O)(=O)NCC2CCN(Cc3cc(C)ccc3C)CC2)c[nH]1	-1.63	i	i	i	-4.7	i
O=C(O)c1ccc(CN2CCCCC2)o1	-0.39	i	i	i	5.1*	i
CCn1c(C)cc2c(c1=O)C(c1ccccc1)C(C(=O)OC)=C(N)O2 (stereo unspecified)	-0.77	i	i	i	-1.9	i
COc1cccc(OC)c1OCCCCCc1c(C)n[nH]c1C	-4.46*	i	i	i	-8.4	i
COc1ccccc1OCCNc1cc(N2CCCCC2)ccc1[N+](=O)[O-]	2.27	6*	-6.82*	i	-7.3	i
C/C(=N\NC(=O)c1c[nH]c2ccccc12)c1ccccn1	-1.19	i	i	i	-13.6	i
O=C(Nc1ccncc1)C1CCN(S(=O)(=O)c2c(Cl)cccc2Cl)CC1	1.26	i	-6.99*	i	-13.6	i
COc1ccc(C(=O)N2CCN(c3ccc(C(C)=O)cc3)CC2)cc1S(=O)(=O)N1CCCC1	x	x	x	i	x	x
O=[N+]([O-])c1ccc2[nH]ncc2c1	2.02	i	i	i	-12.8	i
COc1ccccc1COc1ccc2c(C)c(CC(=O)O)c(=O)oc2c1C	1.07	i	i	i	-6.2	i
O=C(Nc1ccccc1N1CCN(c2ccc(F)cc2)CC1)C1CCCCC1	0.84	i	-6.67*	i	-7.2	i
CCCOc1ccc(NC(=O)CC2C(=O)N(Cc3ccccc3)C(=S)N2Cc2cccs2)cc1 (stereo unspecified)	-0.38	6*	i	i	-15.3	i
CC(=O)Nc1nc(=S)ss1	-0.1	i	i	i	-8.2	i
COCc1c(C(=O)NCCOc2ccc(Cl)cc2)oc2ccccc12	x	x	x	-8.89*	x	x
c1ccc(CSc2snnc2-c2ccccc2)cc1	-2.11	i	i	i	-5.5	i
O=C(COc1ccc(Br)cc1CNC1CCCCC1)NCCc1ccccc1	-4.2	8*	i	i	-14.5	i
COc1ccc(C=C2c3ccccc3C(=O)c3ccccc32)c(OC)c1	0.54	i	-8.7*	i	-5.3	i
O=C(CCC1CCN(C(=O)c2ccccc2Cl)CC1)NCc1ccc(F)cc1	0.09	i	i	i	-7.0	i
O=C(CCCCCn1c(SCc2ccncc2)nc2ccccc2c1=O)NCc1ccco1	-4.34*	i	i	i	-23.3	i
O=C(Nc1ccc(Nc2ccccc2)cc1)c1ccc(Br)o1	1.04	i	-7.72*	i	-18.1	i
Fc1ccc(C2=NN(c3ccccc3)C(c3ccco3)C2)cc1 (stereo unspecified)	-0.83	i	i	i	-27.6	i
CCC(Oc1ccccc1)C(=O)Nc1ccc(S(=O)(=O)N2CCOCC2)cc1 (stereo unspecified)	-1.14	i	i	i	5.0*	i
Cc1cc(C)n(/N=C/c2cc(Cl)cc(Cl)c2O)c(=O)c1	-0.69	i	i	i	-1.1	15*
O=C(NCCCN1CCOCC1)c1cn(-c2ccccc2)nc1-c1cccs1	-4.49*	i	i	i	-11.3	i
COC(=O)/C(=C/c1cn(C)c2ccccc12)[N+](=O)[O-]	-5.31*	i	i	x	-16.3	i
SMILES	Kir21 inh	KCNQ1 inh	KCNK9 block	KCNK3 inh	hERG rescue	KCNQ1 act
CCOc1ccc(/C=N/NC(=O)c2ccc(Cn3cc([N+](=O)[O-])cn3)o2)cc1	0.27	i	i	i	-2.5	i
CCOC(=O)c1c(NC(=S)NC)sc2c1CC(C)(C)SC2	-0.59	i	i	i	44.5*	71*
S=c1nc[nH]c2c1sc1nc(N3CCOCC3)c3c(c12)CCCC3	-0.28	i	i	i	97.0*	95*
COc1cc(/C=C/C(O)=C/C(=O)/C=C/c2ccc(O)cc2)ccc1O	x	x	x	i	x	x
CCN(CC)S(=O)(=O)c1ccc(C(C)NC(=O)C2CCCN2C(=O)c2cccs2)cc1 (stereo unspecified)	x	x	x	i	x	x
Cc1nn(C)c(C(=O)NC(=S)Nc2ccc([N+](=O)[O-])cc2)c1Cl	-0.49	i	i	i	43.1*	34*
CCCCNC(=O)C1c2ccccc2Oc2ccccc21	-0.87	i	i	i	-12.3	i
Cc1ccc(NC(=S)N(CCCN2CCCC2)Cc2cccn2Cc2ccc(Cl)cc2)cc1Cl	0.5	7*	i	i	-12.1	i
Cc1sc2ncnc(NCC(O)c3ccc([N+](=O)[O-])cc3)c2c1C (stereo unspecified)	-1.31	9*	i	i	-15.3	i
COc1ccccc1/C=C(/C(=O)OCC(=O)Nc1ccccc1C)c1ccccc1	-1.59	8*	-7.02*	i	-7.6	i
CC(=O)c1cccc(S(=O)(=O)N2CCCC(c3nc4c(nnn4Cc4ccccc4Cl)c(=O)[nH]3)C2)c1 (stereo unspecified)	1.53	i	i	i	-7.6	i
CCc1cc(=O)[nH]c(SCc2ccc(C)cc2)n1	-0.89	i	i	i	4.9*	i
COc1cc(/C=C/C(=O)OCC(=O)NC(=O)C2COc3ccccc3O2)ccc1OC(F)F (stereo unspecified)	x	x	x	i	x	x
COC(=O)c1c(NC(=S)Nc2ccc(F)cc2[N+](=O)[O-])sc2c1CCCCC2	-0.23	i	i	i	6.4*	10*
O=C1NC(=O)/C(=C/c2ccccc2Oc2ccc(Cl)cc2)S1	-0.07	11*	i	i	-10.1	i
N=c1oc2cc(O)ccc2cc1C(=O)Nc1ccc(Cl)cc1	0.35	6*	i	i	-7.0	i
O=C(Oc1cccc(-n2cnnn2)c1)c1ccco1	-0.02	i	i	i	0.2	i
COc1ccc(NC(=O)CCOc2ccccc2F)cc1S(=O)(=O)N1CCCCC1	x	x	x	i	x	x
Cc1ccc(NC(=S)Nc2ccc(S(=O)(=O)N3CCOCC3)cc2)cc1S(=O)(=O)N1CCOCC1	0.87	7*	i	i	-12.6	i
CCOC(=O)N1CCN(CC(O)COc2ccccc2C(C)C)CC1 (stereo unspecified)	0.17	i	i	i	-5.9	i
O=C(CSc1nnc(-c2cccnc2)n1Cc1ccco1)c1ccc2ccccc2c1	0.75	i	i	i	-4.3	i
Cc1ccc(COc2ccc(/C=N/O)cc2)cc1	-1.46	i	i	i	-6.5	i
O=C(COC(=O)C1(c2cccc(F)c2)CCCC1)NCc1cccs1	-5.27*	i	i	i	-22.1	i
CC1(C)CC(=O)C2=C(C1)NC1=C(C(=O)c3ccccc31)C2c1ccccc1 (stereo unspecified)	0.38	i	i	i	-5.5	i
